Article PMC9298613 (Journal of Food and Drug Analysis, 2018)

Assays:
[1] = at steady state; cited from earlier work
CYP2D6 = experiment: Western blot of hepatic CYP2D6 protein expression; assay type: in vivo, Wistar rats; conditions: for Reduction of CYP2D6 protein: rat received SA, compared with rats received APZ alone
Summary of the method: (§1)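 Wistar rats (190–210 g, n = 6/group), food withheld 12 h beforehand. Antipsychotic test compound 3 mg/kg p.o. once on day 15 or daily for 15 days; controls given oral saline for 15 days. After ether euthanasia, liver excised. 25 μg hepatic protein run on 10% SDS gel, transferred to PVDF, primary antibody overnight at 4 °C, HRP secondary 60 min. Chemiluminescence, densitometry, β-actin also probed. Mean ± SD, ANOVA/Dunnett.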

CYP3A2 and CYP2D6 = experiment: Hepatic CYP3A2 and CYP2D6 protein expression, summary statements; assay type: in vivo, Wistar rats; conditions: APZ after single or multiple dosing
Summary of the method: as §1

CYP3A2 = experiment: Western blot of hepatic CYP3A2 protein expression; assay type: in vivo, Wistar rats; conditions: for Reduction of CYP3A2 protein: rat received SA, compared with rats received APZ alone
Summary of the method: as §1

[2] = Pharmacokinetics of APZ in rat plasma; assay type: in vivo, Wistar rats
[3] = multiple dose of APZ 3 mg/kg p.o. 15 days, compared to normal controls, p < 0.05
[4] = single dose of APZ 3 mg/kg p.o., liver, compared with normal controls, p <0.05
[5] = APZ 3 mg/kg p.o. daily for 15 days (multiple doses), with or without SA 20 mg/kg p.o. for 15 days, mean ± SD, n = 6
[6] = Wistar, rat, plasma, po, 3 mg/kg
[7] = administration of SA, in contrast to rats treated with multiple doses of APZ, p <0.05
[8] = animals treated with SA for 15 days, compared to rats treated with a single dose of APZ

O=C1CCc2ccc(OCCCCN3CCN(c4cccc(Cl)c4Cl)CC3)cc2N1 [APZ, 7-[4-[4-(2,3-dichlorophenyl)-1-piperazinyl]butoxy]-3,4-dihydrocarbostyril]
APZ converted to the major metabolite DAPZ [1]: about 40%
Enhancement in liver expression of CYP2D6 (CYP2D6; [3]): 91.17%
Increase in CYP2D6 expression (CYP2D6; [4]): 82%
Increases in CYP3A2 and CYP2D6 expressions in hepatic tissues (CYP3A2 and CYP2D6): 2–3 folds
Enhancement in liver expression of CYP3A2 (CYP3A2; [3]): 135.29%
Enhancement in CYP3A2 protein expression (CYP3A2; [4]): 90%
AUMC 0-∞ [2, 5]: 3443.83 ± 234.17 ng/ml × h^^2
CL [2, 5]: 2.28 ± 0.09 mL/kg/h
Ke [2, 5]: 0.04 ± 0.005 h⁻¹
Vd [2, 5]: 65.01 ± 6.53 mL/kg
Tmax [2, 6]: 8 h
k el [2, 6]: 1.11e-05 s⁻¹
AUC(0-t) ([2]; Wistar, rat, plasma, po, 3 mg/kg, AUC 0-t, APZ 3 mg/kg p.o. daily for 15 days (multiple doses), with or without SA 20 mg/kg p.o. for 15 days, mean ± SD, n = 6): 122 ± 3.45 ng·h/mL
AUC(0-inf) ([2]; Wistar, rat, plasma, po, 3 mg/kg, AUC 0-∞, APZ 3 mg/kg p.o. daily for 15 days (multiple doses), with or without SA 20 mg/kg p.o. for 15 days, mean ± SD, n = 6): 132 ± 4.85 ng·h/mL
Cmax ([2]; Wistar, rat, plasma, po, 3 mg/kg, Cmax, APZ 3 mg/kg p.o. daily for 15 days (multiple doses), with or without SA 20 mg/kg p.o. for 15 days, mean ± SD, n = 6): 7.08 ± 0.89 ng/mL
MRT inf ([2]; Wistar, rat, plasma, po, 3 mg/kg, MRT 0-∞, APZ 3 mg/kg p.o. daily for 15 days (multiple doses), with or without SA 20 mg/kg p.o. for 15 days, mean ± SD, n = 6): 26.1 ± 1.01 h
half-life ([2]; Wistar, rat, plasma, po, 3 mg/kg, T1/2, APZ 3 mg/kg p.o. daily for 15 days (multiple doses), with or without SA 20 mg/kg p.o. for 15 days, mean ± SD, n = 6): 1190 ± 151 min

COc1cc(C=CC(=O)O)cc(OC)c1O [SA, 3,5-dimethoxy-4-hydroxycinnamic acid]
Reduction in hepatic expression of CYP2D6 (CYP2D6; [7]): 65.76%
Reduction of CYP2D6 hepatic protein (CYP2D6; [8]): 34.06%
Reduction of CYP2D6 protein (CYP2D6; multiple dose study, p <0.05): 71.15%
Reduction of CYP2D6 protein (CYP2D6; single dose study, p <0.05): 53.84%
Reduction in hepatic expression of CYP3A2 (CYP3A2; [7]): 54.68%
Reduction of CYP3A2 hepatic protein (CYP3A2; [8]): 31.57%
Reduction of CYP3A2 protein (CYP3A2; multiple dose study, p <0.05): 73.75%
Reduction of CYP3A2 protein (CYP3A2; single dose study, p <0.05): 50.52%
Change in T1/2 of APZ on co-administration of SA (in words) ([2]; APZ single dose, SA 20 mg/kg p.o. for 15 days, compared with APZ alone): without a significant change
